pEC50, pIC50, pKi: −log10 of the molar value. “And” between values parts separate entries of the source, which are not always exact repeats. Identical values can stand only once. The source made the active and inactive calls. The calls are words filed in the database; no cut-off is given here.
How the values were obtained:
Trypanothione reductase [1] = target: T1, Trypanothione reductase (Trypanosoma cruzi, UniProt P28593); experiment: (§1) Inhibitory activity against Trypanosoma cruzi trypanothione reductase
Trypanosoma brucei [2] = experiment: Antiparasitic activity against Trypanosoma brucei; type: functional; conditions: read-out: ED50 (the source's name)
Trypanothione reductase [3] = target: T1, Trypanothione reductase; experiment: as §1; remark: listed apart in the source
In short: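 T. cruzi TR, isolated enzyme (3 µg/mL), assayed at 25 °C in 0.02 M HEPES pH 7.25 with 0.15 M KCl, 1 mM EDTA and 0.1 mM NADPH. (ZCGdmapa)2 substrate was used at 0.24, 0.12, 0.06 or 0.03 mM, and Ki was fitted as linear competitive.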

Trypanosoma brucei [4] = experiment: Activity against Trypanosoma brucei.
Trypanosoma cruzi [5] = experiment: Antiparasitic activity against Trypanosoma cruzi at the dose of 1 uM; type: functional
Trypanosoma cruzi [6] = experiment: Antiparasitic activity against Trypanosoma cruzi.; type: functional; conditions: read-out: ED50 (the source's name)
Trypanosoma cruzi [7] = experiment: Antiparasitic activity against Trypanosoma cruzi at the dose of 3 uM; type: functional
[8] = target: T2, Glutathione reductase, mitochondrial (Homo sapiens, UniProt P00390); experiment: Inhibitory activity against Human Erythrocyte glutathione reductase (GR).
T2 sequence (P00390 whole entry): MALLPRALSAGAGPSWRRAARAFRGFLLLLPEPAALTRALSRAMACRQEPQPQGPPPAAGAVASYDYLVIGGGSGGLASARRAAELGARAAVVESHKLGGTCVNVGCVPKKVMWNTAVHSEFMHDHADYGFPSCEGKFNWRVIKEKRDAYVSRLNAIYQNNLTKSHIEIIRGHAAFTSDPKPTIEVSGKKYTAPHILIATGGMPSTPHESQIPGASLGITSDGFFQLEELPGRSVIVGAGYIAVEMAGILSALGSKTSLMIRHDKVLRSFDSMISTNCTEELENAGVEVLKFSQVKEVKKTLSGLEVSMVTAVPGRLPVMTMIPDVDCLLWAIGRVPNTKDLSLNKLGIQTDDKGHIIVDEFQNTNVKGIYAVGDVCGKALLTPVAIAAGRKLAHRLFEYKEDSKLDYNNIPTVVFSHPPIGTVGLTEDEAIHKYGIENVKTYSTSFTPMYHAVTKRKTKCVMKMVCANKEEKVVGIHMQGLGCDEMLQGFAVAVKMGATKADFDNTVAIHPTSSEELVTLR

[9] = target: T3, Glutathione reductase, mitochondrial (Homo sapiens) (UniProt P00390); experiment: Compound at 1 mM was tested for the inhibition of human erythrocyte glutathione reductase; No inhibition
T3 sequence (whole entry): T2 sequence (P00390 whole entry)

T1 sequence (P28593 whole entry): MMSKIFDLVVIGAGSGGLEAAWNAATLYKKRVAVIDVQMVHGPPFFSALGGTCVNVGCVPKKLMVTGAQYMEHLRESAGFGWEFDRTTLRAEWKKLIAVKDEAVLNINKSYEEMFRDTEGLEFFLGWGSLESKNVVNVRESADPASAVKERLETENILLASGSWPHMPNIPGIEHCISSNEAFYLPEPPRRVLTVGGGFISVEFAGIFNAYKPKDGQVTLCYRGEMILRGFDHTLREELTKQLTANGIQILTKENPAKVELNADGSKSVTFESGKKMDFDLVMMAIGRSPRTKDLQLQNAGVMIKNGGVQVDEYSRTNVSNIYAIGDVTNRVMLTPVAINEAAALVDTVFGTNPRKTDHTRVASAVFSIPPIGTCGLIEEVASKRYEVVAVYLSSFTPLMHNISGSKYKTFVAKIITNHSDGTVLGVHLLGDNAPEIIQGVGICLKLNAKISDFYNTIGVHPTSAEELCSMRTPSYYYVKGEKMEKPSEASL

SMILES | pIC50 (Trypanothione reductase [1]) | EC50 (Trypanosoma brucei [2]) | pKi (Trypanothione reductase [3]) | also measured
C[N+](C)(CCCN1c2ccccc2Sc2ccc(Cl)cc21)CC(=O)C12CC3CC(CC(C3)C1)C2 | 4.89 |  | 5.91 | 
Cc1ccc(C[N+](C)(C)CCCN2c3ccccc3Sc3ccc(Cl)cc32)cc1 | 4.97 | 0.205 µg/mL and 410 nM | 5.74 | 
C[N+](C)(CCCN1c2ccccc2Sc2ccc(Cl)cc21)CC(=O)c1ccc2ccc3cccc4ccc1c2c34 |  |  |  | ED50 (Trypanosoma brucei [4]): 0.475 µg/mL
C[N+](C)(CCCN1c2ccccc2Sc2ccc(Cl)cc21)Cc1ccc(OCc2ccccc2)cc1 | 4.98 | 0.191 µg/mL and 350 nM | 6.33 | 
C[N+](C)(CCCN1c2ccccc2Sc2ccc(Cl)cc21)CC1CCCCC1 | 4.98 | 0.159 µg/mL and 320 nM | 5.64 | pKi [8]: 2.70
C[N+](C)(CCCN1c2ccccc2Sc2ccc(Cl)cc21)Cc1ccc(Br)cc1 | 4.92 | 0.508 µg/mL and 900 nM | 5.82 | 
C[N+](C)(CCCN1c2ccccc2Sc2ccc(Cl)cc21)Cc1ccc([N+](=O)[O-])cc1.[Cl-] | 4.75 | 0.348 µg/mL and 650 nM | 5.53 | 
CN(C)CCCN1c2ccccc2Sc2ccc(Cl)cc21 |  |  |  | NI [9]: inactive
C[N+](C)(CCCN1c2ccccc2Sc2ccc(Cl)cc21)Cc1ccc(Cl)cc1 | 4.90 | 0.675 µg/mL and 1.41 µM | 5.77 | pKi [8]: 2.66
C[N+](C)(C)CCCN1c2ccccc2Sc2ccc(Cl)cc21 | 4.55 |  | 5.96 | 

Continued, in another order:

pIC50 (Trypanothione reductase [1]) | EC50 (Trypanosoma brucei [2]) | pKi (Trypanothione reductase [3]) | SMILES | also measured
5.03 | 0.068 µg/mL and 120 nM | 5.81 | C[N+](C)(CCCN1c2ccccc2Sc2ccc(Cl)cc21)Cc1ccc2ccccc2c1 | 
5.41 |  | 6.33 | Cc1ccc(C[N+](C)(C)CCCN2c3ccccc3Sc3ccc(Cl)cc32)cc1C | 
5.10 |  | 5.89 | C[N+](C)(CCCN1c2ccccc2Sc2ccc(Cl)cc21)Cc1ccccc1 | 
5.39 | 0.023 µg/mL and 42 nM | 6.17 | CC(C)(C)c1ccc(C[N+](C)(C)CCCN2c3ccccc3Sc3ccc(Cl)cc32)cc1 | inhibition at 1 µM (Trypanosoma cruzi [5]): 59.2%; pEC50 (Trypanosoma cruzi [6]): > 6.00; inhibition at 3 µM (Trypanosoma cruzi [7]): 66.2%
5.00 | 1.48 µg/mL and 2.55 µM | 5.78 | C[N+](C)(CCCN1c2ccccc2Sc2ccc(Cl)cc21)Cc1c(F)c(F)c(F)c(F)c1F | 
5.27 |  | 6.11 | COc1cc(C[N+](C)(C)CCCN2c3ccccc3Sc3ccc(Cl)cc32)cc(OC)c1 | 
5.07 | 0.159 µg/mL and 280 nM | 5.84 | Cc1cc(C(=O)C[N+](C)(C)CCCN2c3ccccc3Sc3ccc(Cl)cc32)ccc1Cl | 
5.18 | 0.245 µg/mL and 470 nM | 5.62 | C[N+](C)(CCCN1c2ccccc2Sc2ccc(Cl)cc21)Cc1cccc(Cl)c1 | 
6.11 | 0.546 µg/mL and 1.07 µM | 6.92 | C[N+](C)(CCCN1c2ccccc2Sc2ccc(Cl)cc21)Cc1ccc(Cl)c(Cl)c1 | 
5.92 | 0.035 µg/mL and 62 nM | 6.15 | C[N+](C)(CCCN1c2ccccc2Sc2ccc(Cl)cc21)C(c1ccccc1)c1ccccc1 | 
5.53 | 3.11 µg/mL and 5.28 µM | 6.25 | COc1ccc2c(C[N+](C)(C)CCCN3c4ccccc4Sc4ccc(Cl)cc43)cc(=O)oc2c1 | 
